The campaign covered roughly 310,000 compounds. About 2,800 (0.9%) were called active.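 The calls were made as follows: active = B-score of the integrated calcium signal more than 4 SD below the library mean, with starting fluorescence not abnormally high; inactive = the rest.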 Only a selection was taken, and actives are over-represented in it overall.
Experiment: enhancers of RGS4 function in calcium signaling – cell-based, HEK293 M3R inducible RGS4, calcium flux, primary screen (AID 463111);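 as to B-score: negative B-score means reduced calcium response which marks RGS4 activation or potentiation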
Settings: HEK293 M3R/inducible RGS4, carbachol calcium flux Fluo4, at 10 µM; active compounds read low
Outline: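 Material: M3R-expressing HEK293 line, RGS4 induced by doxycycline | Schedule: Overnight RGS4 induction, 30 min dye load 37 °C, 20 min compound RT | Measured by: Fluo4 fluorescence kinetic imaging of calcium | Read-out: Integrated calcium ratio converted to B score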

| SMILES | B-score |
| --- | --- |
| CCSc1nc(=S)n(CC)c(C)c1C(C)=O | inactive |
| CCOc1ccccc1NC(=O)C1CCCN(S(=O)(=O)c2ccccc2)C1 (stereo unspecified) | inactive |
| O=C(c1ccccc1F)N1CCN(S(=O)(=O)c2ccc(Br)cc2)CC1 | inactive |
| CCCCOc1ccc(CSC(=N)N)cc1[N+](=O)[O-] | -7.06 (active) |
| Cc1cc(C=O)c(C)n1-c1ccc(NC2CCCCC2)c([N+](=O)[O-])c1 | -7.21 (active) |
| CC(C)OC(=O)c1sc2nc3c(cc2c1N)C(=O)CCC3 | inactive |
| CCS(=O)(=O)Nc1ccc(C2=NN(S(=O)(=O)c3ccc(F)cc3)C(c3ccco3)C2)cc1 (stereo unspecified) | -7.77 (active) |
| COc1cc(Cl)ccc1OCc1cc(C(=O)N2CC[C@@H]3CCCC[C@H]3C2)no1 | inactive |
| COc1ccccc1NC(=O)COC(=O)c1ccccc1SCC(=O)N1CCCC1 | inactive |
| CC(C)Cn1c(N2CCN(C(=O)/C=C/c3ccccc3)CC2)nc2ccccc21 | inactive |
| CN(C(=O)c1cccc(OC2CCN(S(=O)(=O)N(C)C)CC2)c1)C1CCOC1 (stereo unspecified) | inactive |
| CCC(C)Sc1nc2c(c(=O)[nH]c(=O)n2C)n1CC(O)COc1cccc2ccccc12 (stereo unspecified) | inactive |
| CNC(=O)COc1ccc(S(=O)(=O)Nc2ccccc2)cc1 | inactive |
| N=c1c2c3c(sc2nc2n1CCCCC2)CCCC3 | -8.12 (active) |
| CCOc1ccc(S(=O)(=O)Nc2ccc(C(=O)NCCCN3CCCC3=O)cc2)cc1 | inactive |
| COc1cc(/C=C/C(=O)N2c3ccccc3Sc3ccc(C(F)(F)F)cc32)cc(OC)c1OC | inactive |
| O=c1cc(CO)oc(C(Nc2cccc([N+](=O)[O-])c2)c2ccccn2)c1O (stereo unspecified) | inactive |
| COc1ccc(CN(C)C(=O)c2cc(-c3ccc(C)cc3C)nc3ccccc23)c(OC)c1OC | -11.6 (active) |
| O=C(NCc1ccncc1)C1CCN(C(=O)c2cccc(Cl)c2)CC1 | inactive |
| Cc1ccccc1C(=O)NC(=S)NC1CC1 | inactive |
| CCOC(=O)c1cccc(NC(=O)c2ccc(F)cc2F)c1 | inactive |
| CCOC(=O)COc1ccc([N+](=O)[O-])cc1 | inactive |

| SMILES | B-score |
| --- | --- |
| Cc1cc(S(=O)(=O)Nc2ccc(C(=O)NCC(c3ccco3)N3CCCC3)cc2)ccc1F (stereo unspecified) | inactive |
| OCCC1CN(Cc2ccc3nsnc3c2)CCN1C1CCCC1 (stereo unspecified) | -8.81 (active) |
| O=C(NCCN1CCOCC1)c1ccc(/C=C2\Sc3ccccc3N(Cc3ccc(F)cc3)C2=O)cc1 | inactive |
| N#CC1(C#N)C(C(=O)C23CC4CC(CC(C4)C2)C3)C12CCOCC2 (stereo unspecified) | inactive |
| CC(NCCc1ccc(S(N)(=O)=O)cc1)C(=O)NCc1ccccc1 (stereo unspecified) | inactive |
| COc1ccc(-c2nn(-c3ccccc3)cc2/C=C2/SC(=S)N(CCCC(=O)O)C2=O)c(C)c1 | inactive |
| CCCOc1ccc(C(=O)CCC(=O)OC(C)C(=O)Nc2ccc(NC(C)=O)cc2)cc1 (stereo unspecified) | inactive |
| COc1ccccc1C(=O)NC(=S)Nc1ccccc1N1CCCCC1 | inactive |
| CC(C)CCn1c(CN(C)Cc2ccccc2)nc2c1c(=O)n(C)c(=O)n2C | inactive |
| COc1ccc(N(CC(=O)Nc2cc(OC)ccc2OC)S(=O)(=O)c2c(C)noc2C)cc1 | inactive |
| Cc1ccc(S(=O)(=O)NCc2ccc(C(=O)NC3CCC(C)CC3)cc2)cc1 (stereo unspecified) | inactive |
| CC1(c2ccc3ccccc3c2)NC(=O)N(CC(N)=O)C1=O (stereo unspecified) | inactive |
| CC(CCc1ccccc1)NC(=O)COC(=O)c1ccc(F)cc1 (stereo unspecified) | inactive |
| Cc1ccc(-c2nc(-c3cccnc3)sc2CC(=O)Nc2ccc(C)c(Cl)c2)cc1 | inactive |
| Cc1cccc(C)c1NC(=O)CNC(=O)c1c(C)nn(-c2ccccc2)c1C | inactive |
| CS(=O)(=O)Nc1ccc(C2=NN(S(C)(=O)=O)C(c3cccs3)C2)cc1 (stereo unspecified) | inactive |
| Cc1c(NS(=O)(=O)c2ccc(NC3CCCC3)c([N+](=O)[O-])c2)c(=O)n(-c2ccccc2)n1C | inactive |
| N/C(=N\OC(=O)Cc1ccc([N+](=O)[O-])cc1)c1ccccn1 | inactive |
| O=C(CN1CCCCCC1)Nc1ccc(S(=O)(=O)N2CCCCC2)cc1 | -8.13 (active) |
| Cc1ccc(C(=O)CSc2ccccc2C(=O)O)cc1 | inactive |
| CCS(=O)(=O)C1=NSC2=NC(=O)/C(=C\c3cc(C)n(-c4cccc(OC)c4)c3C)C(=N)N21 | -7.01 (active) |
| CN(C)CCCN(C(=O)c1ccc(S(=O)(=O)N2CCCCCC2)cc1)c1nc2cc3c(cc2s1)OCCO3 | -7.42 (active) |

| SMILES | B-score |
| --- | --- |
| COCCCn1c(CCC(=O)O)ccc1-c1ccc(F)cc1 | inactive |
| O=C(c1ccccc1Oc1ccccc1)N1CCN(c2ccc(F)cc2)CC1 | inactive |
| O=C(NCCCCc1ccccc1)C1CC(c2ccc([N+](=O)[O-])cc2)=NO1 (stereo unspecified) | inactive |
| CN(C)c1ccc(/C=C2\NC(=S)N(Cc3ccccc3)C2=O)cc1 | -12 (active) |
| Cc1oc2c(F)c(F)c(F)c(F)c2c1S(=O)(=O)Nc1cccc(C(F)(F)F)c1 | -9.29 (active) |
| O=C(NCCc1ccccn1)c1cc(C(=O)C2CCCCC2)c[nH]1 | inactive |
| CCCCCCC(O)(CCN1CCCCC1)c1ccccc1 (stereo unspecified) | inactive |
| COCCCNS(=O)(=O)c1cccc(S(=O)(=O)c2cccc(S(=O)(=O)NCCCOC)c2)c1 | inactive |
| CCc1ccc(C(=O)NC(=S)Nc2ccccc2N2CCOCC2)cc1 | inactive |
| Fc1ccc(Cn2nnnc2C(c2cccs2)N2CCCCCC2)cc1 (stereo unspecified) | inactive |
| CS(=O)(=O)Nc1ccc(C(=O)N2CCCC2)cc1 | inactive |
| Cc1ccc(/C=C(\C#N)C(=O)Nc2cccc3ncccc23)o1 | inactive |
| O=C(NCc1ccc(F)cc1)C1CCN(C(=O)Nc2ccc(F)cc2)CC1 | inactive |
| CN(Cc1ccccc1)c1nc2c(c(=O)[nH]c(=O)n2C)n1CCSc1nc2ccccc2[nH]1 | inactive |
| CC1=C(C(=O)OC2CCCCC2)C(c2cccnc2)n2ncnc2N1 (stereo unspecified) | inactive |
| COc1ccc(Cl)cc1NC(=O)CCS(=O)(=O)c1cc2c(cc1C)NC(=O)CO2 | -7.02 (active) |
| C=CS(=O)c1sc(Cl)c(N2CCOCC2)c1[N+](=O)[O-] (stereo unspecified) | inactive |
| COc1cccc(C(=O)N2CCCC(CCC(=O)NCc3ccc(F)c(F)c3)C2)c1 (stereo unspecified) | inactive |
| C=CCN(C(=O)Cn1ncc2c1-c1cc(C)ccc1OC2)c1ccccc1 | inactive |
| CCOC(=O)C1=C(NC(=S)NC(=O)c2ccccc2)c2ccccc2CC1(C)C | -9.14 (active) |
| O=C(N/N=C/c1cccc(O)c1)c1cc2c(ccc3ccccc32)o1 | inactive |
| CCCCOc1ccc(N(CC(=O)NCC2CCCO2)C(=O)CCC(=O)Nc2cc(C)ccn2)cc1 (stereo unspecified) | inactive |

Source: PubChem BioAssay AID463111 (Johns Hopkins Ion Channel Center, 2010)
